In ChEMBL document CHEMBL1154186, “Synthesis, kinase inhibitory potencies, and in vitro antiproliferative evaluation of new Pim kinase inhibitors” (J Med Chem, 2009):

Tests used:
[1] = biological target: T1, Serine/threonine-protein kinase Nek2 (Homo sapiens) (UniProt P51955); assay: Inhibition of NEK2alpha assessed as residual enzyme activity at 10 uM relative to untreated control
T1 sequence (whole entry): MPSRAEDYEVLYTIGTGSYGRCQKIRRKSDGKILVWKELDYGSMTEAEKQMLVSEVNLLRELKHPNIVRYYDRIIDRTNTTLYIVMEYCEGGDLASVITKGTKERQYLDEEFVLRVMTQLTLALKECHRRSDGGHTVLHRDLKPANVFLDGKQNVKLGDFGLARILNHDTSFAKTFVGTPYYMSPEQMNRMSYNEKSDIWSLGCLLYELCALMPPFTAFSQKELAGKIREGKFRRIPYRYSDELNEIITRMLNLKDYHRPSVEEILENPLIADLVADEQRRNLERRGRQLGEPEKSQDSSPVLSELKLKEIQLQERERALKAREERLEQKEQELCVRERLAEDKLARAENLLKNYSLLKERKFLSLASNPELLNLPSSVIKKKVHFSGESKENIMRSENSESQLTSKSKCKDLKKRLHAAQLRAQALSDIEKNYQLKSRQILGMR
Outline: (§1)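 Assayed with [γ-33P]ATP at 50 µM and 10 mM Mg acetate in 50 mM Tris/HCl pH 7.5, 0.1 mM EGTA, 0.1% 2-mercaptoethanol, 30 min, 21 °C. Phosphoric acid stop, P81 filter capture. ERK2 and Lck are mouse; AMPK is rat. 10 µM compound; % activity remaining relative to control without inhibitor, duplicates.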

[2] = biological target: T2, Serine/threonine-protein kinase 3 (Homo sapiens) (UniProt Q13188); assay: Inhibition of MST2 assessed as residual enzyme activity at 10 uM relative to untreated control
T2 sequence (whole entry): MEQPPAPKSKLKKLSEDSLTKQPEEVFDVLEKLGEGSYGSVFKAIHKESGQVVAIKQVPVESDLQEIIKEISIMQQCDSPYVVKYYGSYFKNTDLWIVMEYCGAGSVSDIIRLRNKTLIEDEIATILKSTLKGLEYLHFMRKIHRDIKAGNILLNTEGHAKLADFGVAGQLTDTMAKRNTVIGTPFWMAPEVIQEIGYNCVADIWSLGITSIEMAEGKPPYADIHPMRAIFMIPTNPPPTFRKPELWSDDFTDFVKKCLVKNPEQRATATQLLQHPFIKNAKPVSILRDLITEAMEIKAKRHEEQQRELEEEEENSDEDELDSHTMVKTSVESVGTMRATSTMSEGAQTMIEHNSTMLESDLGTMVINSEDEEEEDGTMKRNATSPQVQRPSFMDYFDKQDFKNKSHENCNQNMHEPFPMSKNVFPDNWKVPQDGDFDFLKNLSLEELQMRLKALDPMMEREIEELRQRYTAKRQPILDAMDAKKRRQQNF
Outline: (§2)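 Kinases of human origin, except CK1δ, which is rat. Run in 50 mM Tris/HCl pH 7.5, 0.1 mM EGTA, 0.1% 2-mercaptoethanol and 10 mM Mg acetate, with [γ-33P]ATP at 20 µM, 30 min at 21 °C. Acid-stopped and captured on P81 filters. Compound tested at 10 µM; residual % of uninhibited control, duplicate determinations.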

[3] = Inhibition of AMPK assessed as residual enzyme activity at 10 uM relative to untreated control; outline: as §1
[4] = biological target: Serine/threonine-protein kinase PAK 4 (Homo sapiens) (UniProt O96013); assay: Inhibition of PAK4 assessed as residual enzyme activity at 10 uM relative to untreated control
Serine/threonine-protein kinase PAK 4 (Homo sapiens), sequence (O96013 whole entry, looked up): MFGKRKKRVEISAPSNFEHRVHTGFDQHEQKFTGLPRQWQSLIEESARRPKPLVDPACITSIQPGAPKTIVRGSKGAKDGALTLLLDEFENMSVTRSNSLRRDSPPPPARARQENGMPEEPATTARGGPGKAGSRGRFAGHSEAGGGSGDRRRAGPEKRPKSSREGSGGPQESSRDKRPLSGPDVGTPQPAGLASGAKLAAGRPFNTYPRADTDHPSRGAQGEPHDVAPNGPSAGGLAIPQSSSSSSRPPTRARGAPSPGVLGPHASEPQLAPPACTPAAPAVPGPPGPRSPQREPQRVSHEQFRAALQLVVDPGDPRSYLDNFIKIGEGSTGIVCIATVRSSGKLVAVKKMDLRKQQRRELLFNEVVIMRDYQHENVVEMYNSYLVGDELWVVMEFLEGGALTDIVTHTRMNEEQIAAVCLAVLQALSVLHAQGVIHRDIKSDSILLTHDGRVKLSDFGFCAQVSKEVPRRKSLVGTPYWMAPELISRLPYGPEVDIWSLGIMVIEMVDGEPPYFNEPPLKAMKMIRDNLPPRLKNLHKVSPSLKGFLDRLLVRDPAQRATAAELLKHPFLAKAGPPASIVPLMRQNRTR
Outline: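 Radiometric filter-binding assay at 21 °C for 30 min. Mix: 50 mM Tris/HCl pH 7.5, 0.1 mM EGTA, 0.1% 2-mercaptoethanol, 10 mM Mg acetate and [γ-33P]ATP (800 cpm/pmol) at 5 µM. Stopped with orthophosphoric acid and spotted on P81. Compound at 10 µM; activity given as % remaining versus no-inhibitor control, duplicates. Kinases human full-length unless noted.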

[5] = biological target: Calcium/calmodulin-dependent protein kinase kinase 2 (Homo sapiens) (UniProt Q96RR4); assay: Inhibition of CAMKKbeta assessed as residual enzyme activity at 10 uM relative to untreated control
Calcium/calmodulin-dependent protein kinase kinase 2 (Homo sapiens), sequence (Q96RR4 2-588 limits assumed): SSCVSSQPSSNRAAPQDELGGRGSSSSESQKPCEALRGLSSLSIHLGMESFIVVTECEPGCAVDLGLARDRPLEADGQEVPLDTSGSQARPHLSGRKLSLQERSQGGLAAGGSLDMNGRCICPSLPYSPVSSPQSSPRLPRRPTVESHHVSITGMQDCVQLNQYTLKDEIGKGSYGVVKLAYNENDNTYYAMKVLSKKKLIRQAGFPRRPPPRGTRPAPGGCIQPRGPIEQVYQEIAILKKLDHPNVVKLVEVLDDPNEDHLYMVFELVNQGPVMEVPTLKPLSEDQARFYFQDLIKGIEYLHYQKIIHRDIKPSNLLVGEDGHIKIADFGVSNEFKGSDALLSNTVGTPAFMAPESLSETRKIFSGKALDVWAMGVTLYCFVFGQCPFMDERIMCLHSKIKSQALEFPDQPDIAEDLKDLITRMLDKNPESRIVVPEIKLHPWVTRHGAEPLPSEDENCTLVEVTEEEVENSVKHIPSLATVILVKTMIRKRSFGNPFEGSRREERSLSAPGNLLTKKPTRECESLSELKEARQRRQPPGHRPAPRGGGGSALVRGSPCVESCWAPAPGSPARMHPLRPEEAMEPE

[6] = biological target: MAP kinase-activated protein kinase 3 (Homo sapiens) (UniProt Q16644); assay: Inhibition of MAPKAPK3 assessed as residual enzyme activity at 10 uM relative to untreated control; outline: as §2
MAP kinase-activated protein kinase 3 (Homo sapiens), sequence (Q16644 whole entry, looked up): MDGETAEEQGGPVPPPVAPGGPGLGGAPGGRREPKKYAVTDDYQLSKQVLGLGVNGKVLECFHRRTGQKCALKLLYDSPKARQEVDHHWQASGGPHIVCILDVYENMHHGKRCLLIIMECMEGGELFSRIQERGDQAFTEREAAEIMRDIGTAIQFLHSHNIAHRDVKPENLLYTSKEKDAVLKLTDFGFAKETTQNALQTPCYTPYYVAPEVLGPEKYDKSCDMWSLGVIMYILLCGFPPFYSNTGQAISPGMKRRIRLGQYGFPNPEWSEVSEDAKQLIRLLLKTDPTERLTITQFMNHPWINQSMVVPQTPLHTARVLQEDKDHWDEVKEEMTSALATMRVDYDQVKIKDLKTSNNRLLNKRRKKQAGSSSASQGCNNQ

[7] = biological target: Calcium/calmodulin-dependent protein kinase type 1 (Homo sapiens) (UniProt Q14012); assay: Inhibition of CaMK1 assessed as residual enzyme activity at 10 uM relative to untreated control
Calcium/calmodulin-dependent protein kinase type 1 (Homo sapiens), sequence (Q14012 whole entry, looked up): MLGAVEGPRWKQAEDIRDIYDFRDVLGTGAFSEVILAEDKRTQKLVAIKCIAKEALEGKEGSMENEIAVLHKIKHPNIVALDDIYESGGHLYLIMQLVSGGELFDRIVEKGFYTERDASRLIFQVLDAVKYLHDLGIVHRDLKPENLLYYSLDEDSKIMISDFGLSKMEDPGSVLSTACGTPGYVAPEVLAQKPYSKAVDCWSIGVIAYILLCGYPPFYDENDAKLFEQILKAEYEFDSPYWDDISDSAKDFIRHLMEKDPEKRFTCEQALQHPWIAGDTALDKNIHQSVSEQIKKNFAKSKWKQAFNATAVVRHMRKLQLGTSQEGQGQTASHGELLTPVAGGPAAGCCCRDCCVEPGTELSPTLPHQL

[8] = biological target: T3, MAP kinase-activated protein kinase 5 (Homo sapiens) (UniProt Q8IW41); assay: Inhibition of PRAK assessed as residual enzyme activity at 10 uM relative to untreated control
T3 sequence (whole entry): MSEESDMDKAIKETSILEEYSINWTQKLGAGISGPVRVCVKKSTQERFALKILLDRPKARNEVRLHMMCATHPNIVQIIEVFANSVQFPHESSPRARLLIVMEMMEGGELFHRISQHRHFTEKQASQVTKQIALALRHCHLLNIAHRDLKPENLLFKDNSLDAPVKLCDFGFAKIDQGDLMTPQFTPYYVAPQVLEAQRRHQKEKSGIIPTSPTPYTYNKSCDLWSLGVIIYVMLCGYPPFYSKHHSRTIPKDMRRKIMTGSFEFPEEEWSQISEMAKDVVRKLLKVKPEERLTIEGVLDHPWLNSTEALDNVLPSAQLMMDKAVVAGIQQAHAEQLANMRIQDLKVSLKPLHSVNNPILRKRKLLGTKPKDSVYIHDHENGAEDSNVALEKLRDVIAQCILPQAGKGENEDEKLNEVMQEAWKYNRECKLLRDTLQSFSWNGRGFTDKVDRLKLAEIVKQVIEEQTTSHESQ

ERK2 (Mus musculus) = assay: Inhibition of ERK2 assessed as residual enzyme activity at 10 uM relative to untreated control
[9] = biological target: Mitogen-activated protein kinase 11 (Homo sapiens) (UniProt Q15759); assay: Inhibition of P38beta assessed as residual enzyme activity at 10 uM relative to untreated control; outline: as §2
Mitogen-activated protein kinase 11 (Homo sapiens), sequence (Q15759 whole entry): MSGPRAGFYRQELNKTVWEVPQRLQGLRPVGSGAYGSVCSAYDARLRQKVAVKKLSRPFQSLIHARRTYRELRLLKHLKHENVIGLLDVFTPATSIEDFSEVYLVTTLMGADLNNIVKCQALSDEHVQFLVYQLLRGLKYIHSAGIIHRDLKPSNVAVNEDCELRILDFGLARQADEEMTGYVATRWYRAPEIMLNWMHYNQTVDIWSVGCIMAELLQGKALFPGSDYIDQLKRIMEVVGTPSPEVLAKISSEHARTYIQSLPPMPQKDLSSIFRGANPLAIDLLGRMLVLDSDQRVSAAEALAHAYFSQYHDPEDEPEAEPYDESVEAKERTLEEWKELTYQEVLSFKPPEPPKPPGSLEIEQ

[10] = biological target: MAP kinase-activated protein kinase 2 (Homo sapiens) (UniProt P49137); assay: Inhibition of MAPKAPK2 assessed as residual enzyme activity at 10 uM relative to untreated control; outline: as §2
MAP kinase-activated protein kinase 2 (Homo sapiens), sequence (P49137 whole entry, looked up): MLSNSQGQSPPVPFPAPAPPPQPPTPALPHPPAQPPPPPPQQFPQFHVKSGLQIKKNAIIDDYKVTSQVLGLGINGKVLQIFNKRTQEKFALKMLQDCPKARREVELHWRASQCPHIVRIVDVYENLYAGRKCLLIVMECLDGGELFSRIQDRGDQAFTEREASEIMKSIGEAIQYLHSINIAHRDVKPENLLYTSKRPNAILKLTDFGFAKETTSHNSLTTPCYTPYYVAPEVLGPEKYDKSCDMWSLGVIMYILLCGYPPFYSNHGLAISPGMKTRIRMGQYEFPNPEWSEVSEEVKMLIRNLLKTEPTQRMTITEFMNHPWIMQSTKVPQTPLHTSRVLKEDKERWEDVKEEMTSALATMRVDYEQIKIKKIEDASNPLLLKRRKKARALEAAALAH

Compound | Activity [1] [%] | Activity [2] [%] | Activity [3] [%] | Activity [4] [%] | Activity [5] [%] | Activity [6] [%] | Activity [7] [%] | Activity [8] [%] | Activity (ERK2 (Mus musculus)) [%] | Activity [9] [%] | Activity [10] [%]
c1ccc2c(c1)[nH]c1c2ccc2cc[nH]c21 | 104 | 82 | 80 | 84 | 93 | 89 | 29 | 97 | 94 | 100 | 118
O=Cc1c[nH]c2c1ccc1c3ccccc3[nH]c12 | 88 | 63 | 59 | 88 | 56 | 69 | 71 | 72 | – | 80 | 84
O=Cc1c[nH]c2ccc3c4ccccc4[nH]c3c12 | 100 | 96 | 85 | 88 | 102 | 90 | 36 | 114 | 94 | 96 | 95
c1ccc2c(c1)[nH]c1c3cc[nH]c3ccc21 | 96 | 77 | 79 | 84 | 87 | 88 | 80 | 114 | 100 | 91 | 95
